IDH1 R132H inh = blocks human IDH1 R132H reductase activity. O75874. diaphorase/resazurin fluorescence, 60 min. inhibition, % at 10 µM. 0.18% of 70,000 active. AID 624101; in the data active = inhibition above about 34%; inconclusive = no clear call, values can overlap the other calls; inactive = below about 11%;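 note: 0% = DMSO and 100% = no enzyme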
GASC1 inh = KDM4C (human) demethylase inhibition; GST-KDM4C 2-372, H3K9me3 peptide, LANCE TR-FRET; inhibition, % at 12.5 µM; 0.15% of 96,000 active;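 active = mean replicate inhibition above about 25%, with at least 55% of replicates also reaching it, limit read from the data, passing the limit was not always enough; inconclusive = only one of those two conditions met; inactive = neither condition met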
Target sequence (Q9H3R0 2-372 limits assumed): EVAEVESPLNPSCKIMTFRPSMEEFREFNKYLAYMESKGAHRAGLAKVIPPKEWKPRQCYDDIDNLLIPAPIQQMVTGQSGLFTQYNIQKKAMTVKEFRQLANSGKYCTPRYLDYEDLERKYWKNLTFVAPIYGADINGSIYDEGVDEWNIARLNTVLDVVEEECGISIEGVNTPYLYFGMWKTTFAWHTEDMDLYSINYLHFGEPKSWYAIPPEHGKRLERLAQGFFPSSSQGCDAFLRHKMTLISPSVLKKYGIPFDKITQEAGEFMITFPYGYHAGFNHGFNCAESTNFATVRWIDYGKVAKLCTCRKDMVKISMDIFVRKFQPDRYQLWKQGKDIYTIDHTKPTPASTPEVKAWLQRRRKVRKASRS
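System – N-terminal GST-fused human GASC-1 (KDM4C) fragment, residues 2-372 · Input – enzyme final amount 10 nM · Technique – LANCE TR-FRET, Eu antibody, ULight-streptavidin, EDTA, ex 340 nm, em 618/671 nm · Medium – HEPES buffer, pH 7.5, plus ascorbate · Incubation – enzyme reaction 30 min, then detection 60 min, both room temperature · Reagent – H3K9me3 peptide with Fe(II)/2OG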
T cruzi growth-1 = blocks T. cruzi growth in NIH3T3 culture | T. cruzi beta-gal in NIH3T3, GalScreen luminescence, 90 h | inhibition, % at 8.34 µM | 5.9% of 77,000 active;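 active = mean inhibition above about 93%, with at least 55% of replicates each passing it, limit read from the data, passing the limit was not always enough; inconclusive = only one of those two conditions holds; inactive = neither condition holds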
Pf Dd2 inh = P. falciparum Dd2 growth inhibition; SYBR Green, 72 h; hits give low values; activity change, % at 10 µM; 2.3% of 94,000 active; in the data active = activity change below about -80%; inconclusive = no clear call, values can overlap the other calls
T cruzi growth-2 = blocks T. cruzi growth in NIH3T3 host cells; shares compounds with T cruzi growth-1; T. cruzi beta-gal in NIH3T3, GalScreen luminescence, 90 h; inhibition, % at 8.35 µM; 72% of 5,600 active;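 active = mean replicate inhibition above about 95% and at least 55% of replicates individually reaching it, limit read from the data; inconclusive = only one of the two criteria is met; inactive = neither criterion is met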
T cruzi growth-3 = Trypanosoma cruzi proliferation inhibition | shares compounds with T cruzi growth-1 | T. cruzi beta-gal in NIH3T3, GalScreen luminescence, 90 h | inhibition, % at 2.09 µM | 21% of 5,600 active | AID 651740;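 active = mean inhibition above about 95%, with at least 55% of replicates also reaching it, limit read from the data; inconclusive = meets just one of the two conditions; inactive = meets neither condition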;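 note: plate controls were neutral control median for no effect and positive control median for full effect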
3T3 cytotox = kills mouse NIH/3T3 fibroblasts; shares compounds with T cruzi growth-1; NIH/3T3 viability, CellTiter-Glo ATP luminescence, 90 h; cytotoxicity (signal decrease), % at 8.35 µM; 14% of 5,600 active; AID 651742;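 active = mean signal decrease across replicates above about 35% based on untreated-well scatter, with enough replicates individually passing, limit read from the data; inconclusive = no rule stated though some were filed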;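 note: 0% = median of neutral control wells and 100% = median of positive control wells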
NIH3T3 tox 2 = cytotoxicity in mouse NIH/3T3 fibroblasts. shares compounds with T cruzi growth-1. NIH/3T3 viability, CellTiter-Glo ATP luminescence, 90 h. inhibition, % at 24.9 µM. 56% of 5,600 active. AID 651744;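 active = mean loss of cell viability signal at or above a set limit, and enough replicates individually reaching it; inconclusive = meets only the mean limit or only the replicate share; inactive = meets neither condition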;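 note: 0% = median of neutral control wells and 100% = median of positive control wells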
Numbers without * were called inactive; ? = inconclusive; . = not tested or not shown; ! = not active in a repeat. This is a sample that favours compounds with a hit; in the whole collection about 5.8% have one here.

SMILES	IDH1 R132H inh	GASC1 inh	T cruzi growth-1	Pf Dd2 inh	T cruzi growth-2	T cruzi growth-3	3T3 cytotox	NIH3T3 tox 2
C[C@@H]1CN([C@H](C)CO)C(=O)c2cccc(NC(=O)c3ccncc3)c2O[C@H]1CN(C)Cc1ccncc1	2	0	80	-35	.	.	.	.
COc1ccc(NC(=O)N(C)C[C@H]2OCCCC[C@@H](C)Oc3ccc(NC(=O)Nc4ccc(C(F)(F)F)cc4)cc3C(=O)N([C@@H](C)CO)C[C@H]2C)cc1	.	0	109*	-62	105*	113*	10	6
N#C[C@@H]1N[C@@H](CO)[C@H]1c1ccc(C#Cc2ccc(F)cc2)cc1	.	-3	?	3	92	32	-31	11
O=C(CCCn1cc([N+](=O)[O-])cn1)Nc1cc(F)ccc1F	0	.	.	.	.	.	.	.
COc1cccc(-c2ccc3c(c2)O[C@H](CN(C)C(=O)C2CCCCC2)[C@@H](C)CN([C@@H](C)CO)S3(=O)=O)c1	.	-4	97*	-37	111*	80	-5	76*
C[C@H]1CN([C@@H](C)CO)C(=O)c2cccc(NC(=O)c3ccc(-c4nccs4)cc3)c2O[C@@H]1CN(C)Cc1ccc(-c2ccccc2)cc1	0	-4	99*	-84*	107*	68	-3	-14
C[C@H](CO)N1C[C@H](C)[C@H](CN(C)Cc2ccc(F)cc2)Oc2ncc(C#Cc3ccccc3)cc2C1=O	1	0	?	-5	103*	88	12	101*
CC(C)=CC(=O)CC(O)(c1ccccc1)c1ccccc1	-1	.	.	.	.	.	.	.
COc1cccc(-c2ccc([C@@H]3[C@H](CO)N4CCCCN(C(=O)c5ccc6c(c5)OCO6)C[C@@H]34)cc2)c1	.	-1	98*	-36	107*	44	25	103*
C[C@H]1CN([C@@H](C)CO)S(=O)(=O)c2ccc(C#CC3CCCC3)cc2O[C@H]1CN(C)C(=O)c1cccc(F)c1	3	0	124*	-56	94	94	-3	103*
C[C@H](CO)N1C[C@H](C)[C@H](CN(C)S(=O)(=O)c2cccs2)Oc2ncc(C#Cc3ccccc3)cc2C1=O	-1	-6	119*!	-42	109*	67	24	16
Cc1ccc(S(=O)(=O)N(C)C[C@@H]2OCCCC[C@H](C)Oc3ccc(NC(=O)Nc4ccccc4)cc3C(=O)N([C@@H](C)CO)C[C@@H]2C)cc1	-1	0	108*	-90*	102*	71	-2	6
C[C@@H]1CN([C@@H](C)CO)C(=O)Cc2cc(NC(=O)Nc3cccc4ccccc34)ccc2O[C@H]1CN(C)Cc1ccc2c(c1)OCO2	0	-1	109*	-7	110*	70	29	-2
C[C@@H]1CN([C@H](C)CO)S(=O)(=O)c2ccc(/C=C/c3ccccc3)cc2O[C@@H]1CN(C)Cc1cccnc1	0	-2	128*	-33	91	91	83*	96*
C[C@H]1CCCCO[C@H](CN(C)Cc2ccc3c(c2)OCO3)[C@@H](C)CN([C@@H](C)CO)C(=O)c2cc(NC(=O)Nc3ccc(C(F)(F)F)cc3)ccc2O1	0	1	?	-29	87	106*	91*	103*
COc1cccc(S(=O)(=O)N2CCCCN3[C@H](CO)[C@H](c4ccc(C#CC(C)C)cc4)[C@H]3C2)c1	.	1	97*	-69	106*	108*	33	103*
O=C(NCCCN1CCOCC1)[C@@H]1[C@@H](CO)[C@@H]2Cn3c(ccc(C4=CCCC4)c3=O)[C@H]1N2	.	0	?	16	51	11	17	-4
CN(C)C(=O)c1cccc(-c2ccc([C@H]3[C@@H](C#N)N(C(=O)C4CCC4)[C@H]3CO)cc2)c1	.	-2	102*	-7	-21	-8	-21	-30
Cn1c(SCC(=O)Nc2c(F)cc(F)cc2Br)nnc1-c1cnccn1	0	.	.	.	.	.	.	.
COc1ccccc1C#Cc1ccc2c(c1)[C@H]1[C@H](CCN1C(=O)c1ccccc1)[C@H](CO)N2	.	-2	100*	-4	106*	84	31	83*
NC(=O)C1CCN(C(=O)CSc2nc(-c3ccccc3)cc(=O)[nH]2)CC1	0	.	.	.	.	.	.	.
COC(=O)c1ccc(C)c(NC(=O)CN(c2ccc(Cl)c(Cl)c2)S(C)(=O)=O)c1	0	.	.	.	.	.	.	.
CCCNC(=O)[C@H]1[C@H](CO)[C@H]2Cn3c(ccc(C4=CCCCC4)c3=O)[C@@H]1N2Cc1cocn1	.	2	-11	6	.	.	.	.
O=C(CSc1nc2ccccc2s1)Nc1ccc(I)cc1	1	.	.	.	.	.	.	.
C[C@@H]1CN([C@H](C)CO)S(=O)(=O)c2ccc(C3=CCCC3)cc2O[C@@H]1CN(C)S(=O)(=O)c1ccc(F)cc1	-2	11	122*	-23	110*	40	20	32*
SMILES	IDH1 R132H inh	GASC1 inh	T cruzi growth-1	Pf Dd2 inh	T cruzi growth-2	T cruzi growth-3	3T3 cytotox	NIH3T3 tox 2
COc1cccc(-c2cc(C(=O)Nc3ccc(S(=O)(=O)NC(C)=O)cc3)c3ccccc3n2)c1	-1	.	.	.	.	.	.	.
CC(=O)N(C)C[C@H]1Oc2cc(C#Cc3ccccn3)ccc2S(=O)(=O)N([C@H](C)CO)C[C@@H]1C	0	8	-5	24	.	.	.	.
O=[N+]([O-])c1ccc(S(=O)(=O)NCCc2nc3ccccc3[nH]2)cc1	0	.	.	.	.	.	.	.
C[C@H](CO)N1C[C@H](C)[C@@H](CN(C)C(=O)Nc2ccc(C(F)(F)F)cc2)OCCCC[C@H](C)Oc2ccc(NC(=O)NC3CCCCC3)cc2C1=O	.	1	113*	-79	105*	105*	6	11
C[C@H]1CCCCO[C@@H](CN(C)Cc2ccc3c(c2)OCO3)[C@@H](C)CN([C@@H](C)CO)C(=O)c2cc(N(C)C)ccc2O1	1	.	11	-9	.	.	.	.
CCC(=O)N1CC[C@@H]2[C@@H](CO)Nc3ccc(-c4ccc(C(=O)N(C)C)cc4)cc3[C@@H]21	.	0	103*	-12	104*	47	-40	-16
C[C@@H]1CCCCO[C@@H](CN(C)Cc2ccccc2)[C@H](C)CN([C@@H](C)CO)C(=O)c2cc(NC(=O)Nc3ccc(F)cc3)ccc2O1	-1	1	?	?	103*	44	10	105*
CC1=C(/C=C/C(C)=C\C=C\C(C)=C\C(=O)Nc2ccc(O)cc2)C(C)(C)CCC1	4	.	.	.	.	.	.	.
